From ChEMBL document CHEMBL2034858, “An efficient one-pot synthesis, structure, antimicrobial and antioxidant investigations of some novel quinolyldibenzo[b,e][1,4]diazepinones” (2012)
Values after ≈ are worked out from the molar mass of the structure shown.

How the values were obtained:
Aspergillus fumigatus = assay: Antifungal activity against Aspergillus fumigatus MTCC 3008 after 48 hrs by micro-broth dilution method; type: functional
Escherichia coli = assay: Antibacterial activity against Escherichia coli MTCC 443 after 24 hrs by micro-broth dilution method; type: functional; settings: MTCC 443, 24 h
Candida albicans = assay: Antifungal activity against Candida albicans MTCC 227 after 48 hrs by micro-broth dilution method; type: functional
Streptococcus pneumoniae = assay: Antibacterial activity against Streptococcus pneumoniae MTCC 1936 after 24 hrs by micro-broth dilution method; type: functional; settings: MTCC 1936, 24 h
Clostridium tetani = assay: Antibacterial activity against Clostridium tetani MTCC 449 after 24 hrs by micro-broth dilution method; type: functional; settings: MTCC 449, 24 h
Salmonella typhi = assay: Antibacterial activity against Salmonella typhi MTCC 98 after 24 hrs by micro-broth dilution method; type: functional, Salmonella enterica subsp. enterica serovar Typhi; settings: Salmonella enterica, MTCC 98, 24 h
Vibrio cholerae = assay: Antibacterial activity against Vibrio cholerae MTCC 3906 after 24 hrs by micro-broth dilution method; type: functional; settings: MTCC 3906, 24 h
[1] = Antioxidant activity assessed as ascorbic acid equivalent/100g at 200 ug/mL by FRAP assay; type: functional
[2] = test system: Mycobacterium tuberculosis; assay: Antitubercular activity against Mycobacterium tuberculosis H37Rv at 250 ug/mL; type: functional; settings: read-out: GI
Method in brief: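 M. tuberculosis H37Rv tested on conventional L.J. (Löwenstein–Jensen) medium; activity read as percent growth inhibition.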

Bacillus subtilis = assay: Antibacterial activity against Bacillus subtilis MTCC 441 after 24 hrs by micro-broth dilution method; type: functional; settings: MTCC 441, 24 h
[3] = test system: Mycobacterium tuberculosis; assay: Antitubercular activity against Mycobacterium tuberculosis H37Rv at > 256 ug/mL; type: functional

| Molecule | MIC (Aspergillus fumigatus; MTCC 3008, 48 h) | MIC (Escherichia coli) | MIC (Candida albicans; MTCC 227, 48 h) | MIC (Streptococcus pneumoniae) | MIC (Clostridium tetani) | MIC (Salmonella typhi) | MIC (Vibrio cholerae) | Activity [1] | inhibition of growth at 250 µg/mL [2] | MIC (Bacillus subtilis) | growth inhibition (GI) [3] | MIC (Aspergillus fumigatus) | MIC (Candida albicans) |
| --- | --- | --- | --- | --- | --- | --- | --- | --- | --- | --- | --- | --- | --- |
| C=CCN1c2ccccc2NC2=C(C(=O)CC(C)(C)C2)C1c1cc2ccc(Cl)cc2n(CC=C)c1=O (stereo not drawn) | > 250 µg/mL | > 250 µg/mL | > 250 µg/mL | > 250 µg/mL | 500 µg/mL (≈ 1000 µM) | > 250 µg/mL | 500 µg/mL (≈ 1000 µM) | 401 mmol | < 50% | > 250 µg/mL |  |  |  |
| C=CCN1c2ccccc2NC2=C(C(=O)CC(C)(C)C2)C1c1cc2ccc(C)cc2n(CC=C)c1=O (stereo not drawn) | > 250 µg/mL | 200 µg/mL (≈ 417 µM) | > 250 µg/mL | 250 µg/mL (≈ 521 µM) | 250 µg/mL (≈ 521 µM) | 250 µg/mL (≈ 521 µM) | > 250 µg/mL | 358 mmol | 67% | 250 µg/mL (≈ 521 µM) |  |  |  |
| O=C(O)c1cn(C2CC2)c2cc(N3CCNCC3)c(F)cc2c1=O [CIPROFLOXACIN] |  | 25 µg/mL (≈ 75.4 µM) |  | 50 µg/mL (≈ 151 µM) |  | 25 µg/mL (≈ 75.4 µM) | 25 µg/mL (≈ 75.4 µM) |  |  |  |  |  |  |
| C=CCn1c(=O)c(C2Nc3ccccc3NC3=C2C(=O)CC(C)(C)C3)cc2ccc(Cl)cc21 (stereo not drawn) | > 250 µg/mL | 250 µg/mL (≈ 544 µM) | > 250 µg/mL | > 250 µg/mL | 250 µg/mL (≈ 544 µM) | 100 µg/mL (≈ 217 µM) | > 250 µg/mL | 328 mmol | 62% | 250 µg/mL (≈ 544 µM) |  |  |  |
| C=CCN1c2ccccc2NC2=C(C(=O)CCC2)C1c1cc2cc(C)ccc2n(CC=C)c1=O (stereo not drawn) | 250 µg/mL (≈ 554 µM) | 250 µg/mL (≈ 554 µM) | > 250 µg/mL | > 250 µg/mL | 250 µg/mL (≈ 554 µM) | 250 µg/mL (≈ 554 µM) | 250 µg/mL (≈ 554 µM) | 499 mmol | < 50% | 200 µg/mL (≈ 443 µM) |  |  |  |
| C=CCN1c2ccccc2NC2=C(C(=O)CC(C)(C)C2)C1c1cc2cc(C)ccc2n(CC=C)c1=O (stereo not drawn) | 250 µg/mL (≈ 521 µM) | 100 µg/mL (≈ 208 µM) | > 250 µg/mL | 250 µg/mL (≈ 521 µM) | 250 µg/mL (≈ 521 µM) | 200 µg/mL (≈ 417 µM) | > 250 µg/mL | 292 mmol | < 50% | > 250 µg/mL |  |  |  |
| Clc1ccc(COC(Cn2ccnc2)c2ccc(Cl)cc2Cl)c(Cl)c1 (stereo not drawn) [MICONAZOLE] |  |  |  |  |  |  |  |  |  |  | 99% |  |  |
| C=CCn1c(=O)c(C2Nc3ccccc3NC3=C2C(=O)CC(C)(C)C3)cc2ccccc21 (stereo not drawn) | > 250 µg/mL | 200 µg/mL (≈ 470 µM) | > 250 µg/mL | > 250 µg/mL | 200 µg/mL (≈ 470 µM) | > 250 µg/mL | > 250 µg/mL | 324 mmol | < 50% | > 250 µg/mL |  |  |  |
| C=CCn1c(=O)c(C2Nc3ccccc3NC3=C2C(=O)CC(C)(C)C3)cc2ccc(C)cc21 (stereo not drawn) | > 250 µg/mL | 250 µg/mL (≈ 569 µM) | > 250 µg/mL | > 250 µg/mL | 250 µg/mL (≈ 569 µM) | 250 µg/mL (≈ 569 µM) | > 250 µg/mL | 270 mmol | 91% | 250 µg/mL (≈ 569 µM) |  |  |  |
| C=CCN1c2ccccc2NC2=C(C(=O)CC(C)(C)C2)C1c1cc2ccccc2n(CC=C)c1=O (stereo not drawn) | > 250 µg/mL | 250 µg/mL (≈ 537 µM) | 250 µg/mL (≈ 537 µM) | > 250 µg/mL | 500 µg/mL (≈ 1070 µM) | > 250 µg/mL | > 250 µg/mL | 266 mmol | < 50% | > 250 µg/mL |  |  |  |
| C=CCn1c(=O)c(C2Nc3ccccc3NC3=C2C(=O)CCC3)cc2ccccc21 (stereo not drawn) | > 250 µg/mL | 200 µg/mL (≈ 503 µM) | > 250 µg/mL | 200 µg/mL (≈ 503 µM) | 250 µg/mL (≈ 629 µM) | 250 µg/mL (≈ 629 µM) | 200 µg/mL (≈ 503 µM) | 347 mmol | < 50% | 250 µg/mL (≈ 629 µM) |  |  |  |
| OC(Cn1cncn1)(Cn1cncn1)c1ccc(F)cc1F [FLUCONAZOLE] |  |  |  |  |  |  |  |  |  |  | 99% |  |  |
| CC1(C)S[C@@H]2[C@H](NC(=O)[C@H](N)c3ccccc3)C(=O)N2[C@H]1C(=O)O [AMPICILLIN] |  | 100 µg/mL (≈ 286 µM) |  | 100 µg/mL (≈ 286 µM) | 250 µg/mL (≈ 715 µM) | 100 µg/mL (≈ 286 µM) | 100 µg/mL (≈ 286 µM) |  |  | 250 µg/mL (≈ 715 µM) |  |  |  |
| COC1=CC(=O)C[C@@H](C)[C@]12Oc1c(Cl)c(OC)cc(OC)c1C2=O [GRISEOFULVIN] | 100 µg/mL (≈ 283 µM) |  | 500 µg/mL (≈ 1420 µM) |  |  |  |  |  |  |  |  |  |  |
| C=CCN1c2ccccc2NC2=C(C(=O)CCC2)C1c1cc2ccc(Cl)cc2n(CC=C)c1=O (stereo not drawn) | > 250 µg/mL | 62.5 µg/mL (≈ 132 µM) | > 250 µg/mL | > 250 µg/mL | 500 µg/mL (≈ 1060 µM) | 200 µg/mL (≈ 424 µM) | 250 µg/mL (≈ 530 µM) | 361 mmol | 76% | 250 µg/mL (≈ 530 µM) |  |  |  |
| C=CCn1c(=O)c(C2Nc3ccccc3NC3=C2C(=O)CCC3)cc2cc(C)ccc21 (stereo not drawn) | > 250 µg/mL | 250 µg/mL (≈ 608 µM) | > 250 µg/mL | > 250 µg/mL | 100 µg/mL (≈ 243 µM) | 250 µg/mL (≈ 608 µM) | 500 µg/mL (≈ 1220 µM) | 499 mmol | 58% | 250 µg/mL (≈ 608 µM) |  |  |  |
| O=C(N[C@H](CO)[C@H](O)c1ccc([N+](=O)[O-])cc1)C(Cl)Cl [CHLORAMPHENICOL] |  | 50 µg/mL (≈ 155 µM) |  | 50 µg/mL (≈ 155 µM) | 50 µg/mL (≈ 155 µM) | 50 µg/mL (≈ 155 µM) | 50 µg/mL (≈ 155 µM) |  |  | 50 µg/mL (≈ 155 µM) |  |  |  |
| C=CCN1c2ccccc2NC2=C(C(=O)CCC2)C1c1cc2ccc(C)cc2n(CC=C)c1=O (stereo not drawn) | > 250 µg/mL | > 250 µg/mL | 250 µg/mL (≈ 554 µM) | > 250 µg/mL | 500 µg/mL (≈ 1110 µM) | 200 µg/mL (≈ 443 µM) | 100 µg/mL (≈ 221 µM) | 382 mmol | 64% | 250 µg/mL (≈ 554 µM) |  |  |  |
| C=CCN1c2ccccc2NC2=C(C(=O)CCC2)C1c1cc2ccccc2n(CC=C)c1=O (stereo not drawn) | 250 µg/mL (≈ 571 µM) | > 250 µg/mL | > 250 µg/mL | 100 µg/mL (≈ 229 µM) | 200 µg/mL (≈ 457 µM) | 250 µg/mL (≈ 571 µM) | 100 µg/mL (≈ 229 µM) | 389 mmol | 51% | 100 µg/mL (≈ 229 µM) |  |  |  |
| CCn1cc(C(=O)O)c(=O)c2cc(F)c(N3CCNCC3)cc21 [NORFLOXACIN] |  | 10 µg/mL (≈ 31.3 µM) |  | 10 µg/mL (≈ 31.3 µM) | 50 µg/mL (≈ 157 µM) | 10 µg/mL (≈ 31.3 µM) | 10 µg/mL (≈ 31.3 µM) |  |  | 100 µg/mL (≈ 313 µM) |  |  |  |
| C=CCn1c(=O)c(C2Nc3ccccc3NC3=C2C(=O)CCC3)cc2ccc(Cl)cc21 (stereo not drawn) | > 250 µg/mL | 100 µg/mL (≈ 232 µM) | > 250 µg/mL | 250 µg/mL (≈ 579 µM) | 250 µg/mL (≈ 579 µM) | 250 µg/mL (≈ 579 µM) | 250 µg/mL (≈ 579 µM) | 490 mmol | < 50% | 250 µg/mL (≈ 579 µM) |  |  |  |
| NYSTATIN |  |  |  |  |  |  |  |  |  |  |  | 100 µg/mL | 100 µg/mL |
| C=CCn1c(=O)c(C2Nc3ccccc3NC3=C2C(=O)CC(C)(C)C3)cc2cc(C)ccc21 (stereo not drawn) | 250 µg/mL (≈ 569 µM) | > 250 µg/mL | > 250 µg/mL | 250 µg/mL (≈ 569 µM) | 500 µg/mL (≈ 1140 µM) | 250 µg/mL (≈ 569 µM) | 250 µg/mL (≈ 569 µM) | 462 mmol | 96% | 200 µg/mL (≈ 455 µM) |  |  |  |
| C=CCn1c(=O)c(C2Nc3ccccc3NC3=C2C(=O)CCC3)cc2ccc(C)cc21 (stereo not drawn) | 250 µg/mL (≈ 608 µM) | 62.5 µg/mL (≈ 152 µM) | > 250 µg/mL | > 250 µg/mL | 500 µg/mL (≈ 1220 µM) | 100 µg/mL (≈ 243 µM) | 100 µg/mL (≈ 243 µM) | 499 mmol | 75% | 200 µg/mL (≈ 486 µM) |  |  |  |
